Source: ChEMBL document CHEMBL5329191, “Optimization of the 2-arylquinazoline-4(3H)one scaffold for a selective and potent antitrypanosomal agent: modulation of the mechanism of action through chemical functionalization” (RSC Med Chem, 2023)
Converted amounts (≈) assume the structure as drawn. The source made the active and inactive calls. No cut-off for these calls is given here.

Columns and labels:
[1] = tested on: Leishmania infantum; assay: Antileishmanial activity against Leishmania infantum promastigotes; assay type: functional, organism-based
[2] = tested on: Trypanosoma cruzi; assay: Antitrypanosomal activity against of Trypanosoma cruzi epimastigotes; assay type: functional, organism-based
[3] = tested on: Leishmania infantum; assay: Antileishmanial activity against Leishmania infantum promastigotes in presence of FA; assay type: functional, organism-based
[4] = tested on: Trypanosoma cruzi; assay: Antitrypanosomal activity against of Trypanosoma cruzi epimastigotes in presence of FA; assay type: functional, organism-based
[5] = tested on: Leishmania infantum; assay: Antileishmanial activity against Leishmania infantum promastigotes assessed as increase in IC50 in presence of FA; assay type: functional
[6] = tested on: Trypanosoma cruzi; assay: Antitrypanosomal activity against of Trypanosoma cruzi epimastigotes assessed as increase in IC50 in presence of FA; assay type: functional
[7] = Solubility of the compound by UV-Vis spectroscopy; assay type: physicochemical
Outline: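 Solubility in μM was determined by UV-Vis spectroscopy.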

[8] = Cytotoxicity against mouse J774.1 cells; assay type: toxicity, cell-based
Outline: (§1)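 Cytotoxicity (CC50) was measured on murine J774.1A macrophages. Selectivity index is CC50 divided by parasite IC50 (promastigote, epimastigote or axenic amastigote). Values are the mean of three independent experiments.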

[9] = Selectivity index, ratio of CC50 for mouse J774.1 cells to IC50 for Leishmania infantum promastigotes; assay type: toxicity; conditions: read-out: Ratio CC50/IC50; outline: as §1
[10] = Selectivity index, ratio of CC50 for mouse J774.1 cells to IC50 for Trypanosoma cruzi epimastigotes; assay type: toxicity; conditions: read-out: Ratio CC50/IC50; outline: as §1
[11] = tested on: Leishmania infantum; assay: Antileishmanial activity against Leishmania infantum axenic amastigotes; assay type: functional, organism-based
[12] = Selectivity index, ratio of CC50 for mouse J774.1 cells to IC50 for Leishmania infantum amastigotes; assay type: toxicity; conditions: read-out: Ratio CC50/IC50; outline: as §1
[13] = tested on: Leishmania infantum; assay: Antileishmanial activity against Leishmania infantum promastigotes assessed as decrease in IC50 in presence of copper(II); assay type: functional, organism-based
Outline: (§2)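 Parasite proliferation was run in the presence of copper(II), iron(III) or zinc(II) salts, each at 1 μM.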

[14] = tested on: Leishmania infantum; assay: Antileishmanial activity against Leishmania infantum promastigotes assessed as decrease in IC50 in presence of iron(III); assay type: functional, organism-based; outline: as §2
[15] = tested on: Leishmania infantum; assay: Antileishmanial activity against Leishmania infantum promastigotes assessed as decrease in IC50 in presence of zinc(II); assay type: functional, organism-based; outline: as §2
[16] = tested on: Trypanosoma cruzi; assay: […] activity against Trypanosoma cruzi epimastigotes assessed as change in parasites in presence of copper(II); assay type: functional, organism-based; outline: as §2
[17] = tested on: Trypanosoma cruzi; assay: […] activity against Trypanosoma cruzi epimastigotes assessed as change in parasites in presence of iron(III); assay type: functional, organism-based; outline: as §2
[18] = tested on: Trypanosoma cruzi; assay: […] activity against Trypanosoma cruzi epimastigotes assessed as change in parasites in presence of zinc(II); assay type: functional, organism-based; outline: as §2
[19] = tested on: Leishmania infantum; assay: Induction of ROS production in Leishmania infantum promastigotes in presence of Zn2+; assay type: functional, organism-based
Outline: (§3)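 Oxidative stress in parasite cultures was read fluorometrically with the 2,7-dichlorodihydrofluorescein diacetate (DCFH-DA) probe against a negative-control culture, and was also run with metal cations present.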

[20] = tested on: Leishmania infantum; assay: Induction of ROS production in Leishmania infantum promastigotes in presence of Cu2+; assay type: functional, organism-based; outline: as §3
[21] = tested on: Leishmania infantum; assay: Induction of ROS production in Leishmania infantum promastigotes in presence of Fe3+; assay type: functional, organism-based; outline: as §3
[22] = tested on: Trypanosoma cruzi; assay: Induction of ROS production in Trypanosoma cruzi epimastigotes in presence of Zn2+; assay type: functional, organism-based; outline: as §3
[23] = tested on: Trypanosoma cruzi; assay: Induction of ROS production in Trypanosoma cruzi epimastigotes in presence of Cu2+; assay type: functional, organism-based; outline: as §3
[24] = tested on: Trypanosoma cruzi; assay: Induction of ROS production in Trypanosoma cruzi epimastigotes in presence of Fe3+; assay type: functional, organism-based; outline: as §3
[25] = Mutagenicity in Salmonella typhimurium TA98 assessed as number of revertant colonies at 100 uM by Ames test (reference value: 4); assay type: toxicity; conditions: salmonella enterica subsp. enterica […]
Outline: (§4)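 Ames reverse-mutation assay in Salmonella typhimurium TA 98. Revertant colonies were counted at five escalating dose levels alongside a zero-dose (spontaneous revertant) negative control and a 4-nitro-o-phenylenediamine positive control. A compound was called mutagenic when revertants exceeded twice the negative control at two consecutive dose levels.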

[26] = Mutagenicity in Salmonella typhimurium TA98 assessed as number of revertant colonies at 300 uM by Ames test (reference value: 4); assay type: toxicity; conditions: salmonella enterica subsp. enterica […]; outline: as §4
[27] = Mutagenicity in Salmonella typhimurium TA98 assessed as number of revertant colonies at 1000 uM by Ames test (reference value: 4); assay type: toxicity; conditions: salmonella enterica subsp. enterica […]; outline: as §4
[28] = Mutagenicity in Salmonella typhimurium TA98 assessed as number of revertant colonies at 3000 uM by Ames test (reference value: 4); assay type: toxicity; conditions: salmonella enterica subsp. enterica […]; outline: as §4
[29] = Mutagenicity in Salmonella typhimurium TA98 assessed as number of revertant colonies at 9000 uM by Ames test (reference value: 4); assay type: toxicity; conditions: salmonella enterica subsp. enterica […]; outline: as §4
[30] = tested on: Leishmania infantum; assay: Induction of NO production in Leishmania infantum promastigotes by Griess method; assay type: functional, organism-based
Outline: (§5)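 NO production in parasite cultures was measured at three test concentrations, either 25, 50 and 100 μM or 1, 5 and 10 μM depending on the compound.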

[31] = tested on: Trypanosoma cruzi; assay: Induction of NO production in Trypanosoma cruzi epimastigotes by Griess method; assay type: functional, organism-based; outline: as §5
[32] = tested on: Leishmania infantum; assay: Induction of ROS production in Leishmania infantum promastigotes by DCFH-DA staining based flow cytometry analysis; assay type: functional, organism-based; outline: as §3
[33] = tested on: Trypanosoma cruzi; assay: Induction of ROS production in Trypanosoma cruzi epimastigotes by DCFH-DA staining based flow cytometry analysis; assay type: functional, organism-based; outline: as §3
[34] = tested on: Trypanosoma cruzi; assay: Antitrypanosomal activity against of Trypanosoma cruzi epimastigotes at 25 uM; assay type: functional
[35] = tested on: Leishmania infantum; assay: Induction of NO production in Leishmania infantum promastigotes at highest concentration by Griess method; assay type: functional; outline: as §5
[36] = tested on: Trypanosoma cruzi; assay: Induction of NO production in Trypanosoma cruzi epimastigotes at highest concentration by Griess method; assay type: functional; outline: as §5

NNc1nc(-c2ccc(Br)cc2)nc2ccccc12
IC50 [1]: 2.13 µM
IC50 [2]: 14.3 µM
IC50 [3]: 2.83 µM
IC50 [4]: 25.2 µM
Activity [5]: 33%
Activity [6]: 48%

O=[N+]([O-])c1ccc(/C=N/N=c2\[nH]c(-c3ccc(Br)cc3)nc3ccccc23)o1
IC50 [1]: > 25 µM
IC50 [2]: > 25 µM
solubility [7]: 2.67 µM (≈ 1.17 µg/mL)

O=[N+]([O-])c1ccc(/C=N/N=c2\[nH]c(-c3ccc(F)cc3)nc3ccccc23)o1
IC50 [1]: 4.56 µM
IC50 [2]: 4.08 µM
solubility [7]: 5.11 µM (≈ 1.93 µg/mL)
CC50 [8]: 69.1 µM
selectivity ratio [9]: 15.1
selectivity ratio [10]: 16.8
IC50 [11]: 3.52 µM
selectivity ratio [12]: 19.6
IC50 [4]: 6.54 µM
Activity [5]: 31%
Activity [6]: 38%
Activity [13]: Active
Activity [14]: Active
Activity [15]: Active
Activity [16]: inactive
Activity [17]: inactive
Activity [18]: inactive
Activity [19]: Active
Activity [20]: Active
Activity [21]: Active
Activity [22]: Active
Activity [23]: Active
Activity [24]: Active
Activity [25]: 2
Activity [26]: 2.5
Activity [27]: 3.5
Activity [28]: 3
Activity [29]: 3

CC1CS(=O)(=O)CCN1/N=C/c1ccc([N+](=O)[O-])o1 (stereo unspecified) [NIFURTIMOX]
selectivity ratio [10]: 36.3

O=c1[nH]c(-c2cccc(Cl)c2)nc2ccccc12
IC50 [1]: > 25 µM
IC50 [2]: > 25 µM

O=c1[nH]c(-c2ccc(Cl)cc2)nc2ccccc12
IC50 [1]: 4.88 µM
IC50 [2]: 18.1 µM
IC50 [3]: 6.22 µM
IC50 [4]: 24.2 µM
Activity [5]: 27%
Activity [6]: 34%
Activity [30]: inactive
Activity [31]: inactive
Activity [32]: inactive
Activity [33]: inactive

O=c1[nH]c(-c2ccc(Br)cc2)nc2ccccc12
IC50 [1]: 6.89 µM
IC50 [2]: 19.8 µM

O=[N+]([O-])c1ccc(/C=N/N=c2\[nH]c(-c3ccccc3)nc3ccccc23)o1
IC50 [1]: 0.88 µM
IC50 [2]: 0.63 µM
solubility [7]: 7.99 µM (≈ 2.87 µg/mL)
CC50 [8]: 15.1 µM
selectivity ratio [9]: 17.1
selectivity ratio [10]: 23.9
IC50 [11]: 0.93 µM
selectivity ratio [12]: 16.2
Activity [13]: Active
Activity [14]: Active
Activity [15]: Active
Activity [16]: inactive
Activity [17]: inactive
Activity [18]: inactive
Activity [19]: Active
Activity [20]: Active
Activity [21]: Active
Activity [22]: Active
Activity [23]: Active
Activity [24]: Active

NNc1nc(-c2ccccc2)nc2ccccc12
IC50 [1]: 12.7 µM
IC50 [2]: > 25 µM
inhibition at 25 µM [34]: 42.7%

Cc1ccc(-c2nc3ccccc3/c(=N/N=C/c3ccc([N+](=O)[O-])o3)[nH]2)cc1
IC50 [1]: > 25 µM
IC50 [2]: > 25 µM
solubility [7]: 7.23 µM (≈ 2.7 µg/mL)

NNc1nc(-c2ccc(F)cc2)nc2ccccc12
IC50 [1]: 5.01 µM
IC50 [2]: 17.9 µM

NNc1nc(-c2cccc(Br)c2)nc2ccccc12
IC50 [1]: 21.1 µM
IC50 [2]: > 25 µM
inhibition at 25 µM [34]: 21.4%

O=[N+]([O-])c1ccc(/C=N/N=c2\[nH]c(-c3ccc(Cl)cc3)nc3ccccc23)o1
IC50 [1]: > 25 µM
IC50 [2]: > 25 µM
solubility [7]: 3.21 µM (≈ 1.26 µg/mL)

NNc1nc(-c2ccc(Cl)cc2)nc2ccccc12
IC50 [1]: 1.56 µM
IC50 [2]: 11.5 µM
IC50 [3]: 2.05 µM
IC50 [4]: 19.1 µM
Activity [5]: 31%
Activity [6]: 42%
Activity [30]: Dose-Dependent Effect
Activity [31]: Dose-Dependent Effect
Activity [35]: >4 µM
Activity [36]: >2 µM
Activity [32]: inactive
Activity [33]: inactive

Cc1ccc(-c2nc(NN)c3ccccc3n2)cc1
IC50 [1]: 1.2 µM
IC50 [2]: 18 µM

CCCCCCCCCCCCCCCCOP(=O)([O-])OCC[N+](C)(C)C [MILTEFOSINE]
IC50 [1]: 10.1 µM
CC50 [8]: 89.2 µM
selectivity ratio [9]: 8.9
IC50 [11]: 8.69 µM
selectivity ratio [12]: 10.1

NNc1nc(-c2cccc(Cl)c2)nc2ccccc12
IC50 [1]: 4.55 µM
IC50 [2]: > 25 µM
inhibition at 25 µM [34]: 38%

Oc1nc(-c2ccc(F)cc2)nc2ccccc12
IC50 [1]: 8.67 µM
IC50 [2]: 22.7 µM
IC50 [3]: 9.78 µM
IC50 [4]: 33.2 µM
Activity [5]: 14%
Activity [6]: 47%

Fc1ccc(-c2nc3ccccc3/c(=N/N=C/c3ccco3)[nH]2)cc1
IC50 [1]: 9.07 µM
IC50 [2]: 9.07 µM
solubility [7]: 7.87 µM (≈ 2.62 µg/mL)
CC50 [8]: 119 µM
selectivity ratio [9]: 13.1
selectivity ratio [10]: 5.7
IC50 [11]: 11.1 µM
selectivity ratio [12]: 10.7
IC50 [4]: 33.1 µM
Activity [5]: 41%
Activity [6]: 37%
Activity [30]: inactive
Activity [31]: inactive
Activity [32]: inactive
Activity [33]: inactive

O=[N+]([O-])c1ccc(/C=N/N=c2\[nH]c(-c3cccc(Br)c3)nc3ccccc23)o1
IC50 [1]: > 25 µM
IC50 [2]: > 25 µM
solubility [7]: 5.67 µM (≈ 2.48 µg/mL)

Cc1ccc(-c2nc3ccccc3c(=O)[nH]2)cc1
IC50 [1]: 5.23 µM
IC50 [2]: > 25 µM

O=c1[nH]c(-c2cccc(Br)c2)nc2ccccc12
IC50 [1]: > 25 µM
IC50 [2]: > 25 µM
